Like-named read-outs stand apart in the source and are kept apart here.
Columns and labels:
MCF7 cells = experiment: MTS assay of cell proliferation, MCF7; format: cell-based, human; conditions: for IC50: Homo sapiens; for −log(IC50) (95% CI): tested compound alone
Procedure, shortened: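 Cells grown in DMEM with 10% FBS at 37 °C and 5% CO2. Plated at 5 × 10^3 per well, grown 24 h, then exposed 24 or 72 h to test compound alone or in pairs: 10 μM bleomycin-type or 250 μM alkylating agent added to the lignan, or 10 μM lignan added to either. DMSO 0.2% final; vehicle controls. MTS/PMS for 4 h; A492; cell-free background. Triplicate; IC50 fit, 95% CI.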

GM12878 cells = experiment: MTS assay of cell proliferation, GM12878; format: cell-based, human; conditions: Homo sapiens, 24 h, GM12878, 24 h incubation
Procedure, shortened: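 Lymphoblasts grown in RPMI 1640 with 15% FBS at 37 °C and 5% CO2. Plated at 5 × 10^3 per well, grown 24 h, then exposed 24 or 72 h to test compound alone or with 10 μM lignan inhibitor added. DMSO 0.2% final; vehicle controls. MTS/PMS in PBS pH 7.2 for 4 h at 37 °C; A492; cell-free background. Triplicate; normalized absorbance fitted for IC50 with 95% CI.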

pol β binding to DNA = pol β binding to DNA (Homo sapiens, UniProt P06746); experiment: Polymerase–DNA interaction, electrophoretic mobility shift assay, pol β; conditions: for inhibition of DNA binding to polymerase (EMSA): honokiol up to 200 μM, polymerase in excess of DNA
[1] = cited from earlier work

Compound: C=CCc1ccc(O)c(-c2ccc(O)c(CC=C)c2)c1 [HNL, 2-(4-hydroxy-3-prop-2-enyl-phenyl)-4-prop-2-enyl-phenol]
- IC50 (MCF7 cells; MCF7, 24 h, read-out: −log(IC50) (95% CI), MCF7, 24 h, tested compound alone (converted)): 20 µM
- IC50 (MCF7 cells; MCF7, 72 h, read-out: −log(IC50) (95% CI), MCF7, 72 h, tested compound alone (converted)): 15.8 µM
- −log(IC50) (95% CI) (MCF7 cells; MCF7, 24 h): 4.8 (4.7, 4.8)
- −log(IC50) (95% CI) (MCF7 cells; MCF7, 72 h): 4.9 (4.8, 5.0)
- EC50 (GM12878 cells; another study): > 100 µM
- EC50 (GM12878 cells; one study): > 1000 µM
- Ki (pol β binding to DNA): > 500 µM
- inhibition of DNA binding to polymerase (EMSA) (pol β binding to DNA; listed as Honokiol): does not inhibit DNA binding
- inhibition of DNA binding to polymerase (EMSA) (pol β binding to DNA; listed as honokiol): did not inhibit the binding of the DNA to the polymerase
- crossing of blood–brain and blood–cerebrospinal fluid barriers [1]: crosses the blood–brain and blood–cerebrospinal fluid barriers

Source: paper PMC5665024 (Chemical research in toxicology, 2017)
